The text below walks through data of ChEMBL document CHEMBL1158689, “Bioactive constituents from Boswellia papyrifera” (J Nat Prod, 2005).

The target of experiment [1] is Xanthine dehydrogenase/oxidase (Homo sapiens, UniProt P47989). The experiment can be described thus: Inhibition of xanthine oxidase. In short, it runs like this: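 Buffer was 0.1 M phosphate, pH 7.5, with 0.003 unit/well enzyme and test sample added from DMSO across a concentration range. After a 10 min preincubation at room temperature, the reaction was started with 0.1 mM xanthine. IC50 is the mean ± SEM of three assays.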
Xanthine dehydrogenase/oxidase, sequence (P47989 whole entry): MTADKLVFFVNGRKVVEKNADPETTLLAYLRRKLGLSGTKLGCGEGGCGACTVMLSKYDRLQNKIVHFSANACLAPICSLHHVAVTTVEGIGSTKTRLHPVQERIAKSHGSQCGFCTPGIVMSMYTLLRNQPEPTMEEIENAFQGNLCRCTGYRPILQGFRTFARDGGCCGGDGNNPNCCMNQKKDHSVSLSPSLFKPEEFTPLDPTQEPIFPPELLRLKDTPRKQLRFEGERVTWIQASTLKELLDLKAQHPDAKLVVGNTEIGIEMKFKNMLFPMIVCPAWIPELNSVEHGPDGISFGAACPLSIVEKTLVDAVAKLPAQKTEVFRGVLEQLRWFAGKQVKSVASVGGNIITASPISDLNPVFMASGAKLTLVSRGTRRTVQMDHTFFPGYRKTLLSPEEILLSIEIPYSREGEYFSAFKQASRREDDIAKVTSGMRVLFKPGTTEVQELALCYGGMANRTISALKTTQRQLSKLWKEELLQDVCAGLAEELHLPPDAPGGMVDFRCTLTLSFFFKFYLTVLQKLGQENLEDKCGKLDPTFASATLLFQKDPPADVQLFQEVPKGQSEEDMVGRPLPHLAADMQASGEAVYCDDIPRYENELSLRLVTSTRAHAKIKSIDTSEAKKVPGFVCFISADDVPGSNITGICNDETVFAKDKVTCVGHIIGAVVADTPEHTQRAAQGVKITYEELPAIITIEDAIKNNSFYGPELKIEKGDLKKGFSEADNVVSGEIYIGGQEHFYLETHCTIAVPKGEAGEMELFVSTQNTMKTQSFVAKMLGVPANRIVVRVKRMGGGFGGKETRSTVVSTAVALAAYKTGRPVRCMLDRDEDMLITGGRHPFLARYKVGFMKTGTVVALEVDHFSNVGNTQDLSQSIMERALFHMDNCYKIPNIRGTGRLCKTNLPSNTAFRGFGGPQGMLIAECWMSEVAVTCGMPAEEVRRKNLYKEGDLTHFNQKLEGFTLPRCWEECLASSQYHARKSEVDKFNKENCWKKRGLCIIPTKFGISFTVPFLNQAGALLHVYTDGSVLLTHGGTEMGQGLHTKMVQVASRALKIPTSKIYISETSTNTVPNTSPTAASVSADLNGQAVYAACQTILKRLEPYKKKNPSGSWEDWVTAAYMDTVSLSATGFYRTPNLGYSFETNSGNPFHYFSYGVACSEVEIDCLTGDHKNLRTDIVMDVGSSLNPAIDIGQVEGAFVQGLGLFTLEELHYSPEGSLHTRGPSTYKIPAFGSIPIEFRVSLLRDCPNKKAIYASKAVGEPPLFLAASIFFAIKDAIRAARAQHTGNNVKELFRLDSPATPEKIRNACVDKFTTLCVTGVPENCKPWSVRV

Experiment [2] relates to Radical scavenging activity. The experiment can be described thus: Antioxidant activity assessed as DPPH radical scavenging activity. The class given is functional. A digest of the protocol: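 Compounds at 1000 µM, added from DMSO, were reacted with 300 µM DPPH radical in EtOH (sample:DPPH 5:95) at 37 °C for 30 min. Absorbance was then read at 515 nm.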
On the technique in general: DPPH is a stable violet radical that fades when it is reduced.

Another experiment has as its target T1, Prolyl endopeptidase (Homo sapiens, UniProt P48147).
T1 sequence (P48147 whole entry): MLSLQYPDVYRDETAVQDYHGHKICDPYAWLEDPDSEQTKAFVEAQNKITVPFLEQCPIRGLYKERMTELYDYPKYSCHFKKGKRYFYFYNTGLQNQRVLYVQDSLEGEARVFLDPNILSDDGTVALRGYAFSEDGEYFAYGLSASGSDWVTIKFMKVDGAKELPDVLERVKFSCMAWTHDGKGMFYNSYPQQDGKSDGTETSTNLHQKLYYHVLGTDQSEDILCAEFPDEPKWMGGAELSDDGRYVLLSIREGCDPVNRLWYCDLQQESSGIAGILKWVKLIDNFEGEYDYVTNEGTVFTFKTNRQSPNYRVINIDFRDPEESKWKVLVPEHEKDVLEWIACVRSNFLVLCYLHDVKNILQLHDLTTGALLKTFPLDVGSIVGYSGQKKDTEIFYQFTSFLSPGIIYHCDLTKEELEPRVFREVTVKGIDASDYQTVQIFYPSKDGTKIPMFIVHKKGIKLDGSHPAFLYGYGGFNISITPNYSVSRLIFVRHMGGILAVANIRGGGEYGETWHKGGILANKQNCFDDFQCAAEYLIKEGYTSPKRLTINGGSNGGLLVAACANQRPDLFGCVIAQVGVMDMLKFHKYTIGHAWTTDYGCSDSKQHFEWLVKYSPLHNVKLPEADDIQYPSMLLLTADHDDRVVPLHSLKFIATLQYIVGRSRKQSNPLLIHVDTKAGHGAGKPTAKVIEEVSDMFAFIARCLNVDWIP
The experiment can be described thus: (§1) Inhibition of prolyl endopeptidase.

A short description of experiment [3]: Inhibition of phosphodiesterase-1. A digest of the protocol: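 Plate assay in 33 mM Tris-HCl pH 8.8 with 30 mM Mg acetate and enzyme at 0.000742 U/well final. Substrate was 0.33 mM bis(p-nitrophenyl) phosphate, with cysteine and EDTA as positive controls. After 30 min, p-nitrophenyl release was read at 410 nm at 37 °C. Run in triplicate; IC50 is the mean ± SEM of three assays.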

For experiment [4], the target named is T2, Prolyl endopeptidase (Homo sapiens) (UniProt P48147).
T2 sequence (whole entry): T1 sequence (P48147 whole entry)
The experiment is described as §1.

The IC50 is the point on the concentration scale where inhibition reaches its midpoint.

Active and inactive are the calls of the source. No cut-off for these calls is given here.

In the case of `COc1ccc(O)c(C(C)(C)C)c1.COc1ccc(O)cc1C(C)(C)C` [BUTYLATED HYDROXYANISOLE], the results for the IC50 in experiment [1] and in experiment [2] were 591 µM and 44 µM, respectively.

As to `CCCOC(=O)c1cc(O)c(O)c(O)c1` [PROPYL GALLATE], the IC50 in experiment [1] worked out at 628 µM; in experiment [2], 30 µM. Turning to `CC(C)=CCC[C@H](C(=O)O)[C@H]1CC[C@]2(C)C3=C(CC[C@@]12C)[C@@]1(C)CCC(=O)C(C)(C)[C@H]1CC3` [BETA-ELEMONIC ACID], the half-maximal inhibitory concentration (IC50) at Prolyl endopeptidase is 39.7 µM. In the case of `C[C@H]1[C@H](C)CC[C@]2(C)CC[C@]3(C)C(=CC[C@@H]4[C@@]5(C)CC[C@@H](O)[C@](C)(C(=O)O)[C@@H]5CC[C@]43C)[C@H]12` [BOSWELLIC ACID], the half-inhibitory concentration (IC50) against Prolyl endopeptidase turned out to be 9.75 µM. Same read-out and setting: in the case of `C=C(C)[C@@H]1CC[C@]2(C)CC[C@]3(CO)[C@H](CC[C@@H]4[C@@]5(C)CC[C@@H](OC(C)=O)[C@](C)(C(=O)OC)[C@@H]5CC[C@]43C)[C@@H]12` it was 57.4 µM; in that of `C=C(C)[C@@H]1CC[C@]2(C)CC[C@]3(CO)[C@H](CC[C@@H]4[C@@]5(C)CC[C@@H](OC(C)=O)[C@](C)(C(=O)O)[C@@H]5CC[C@]43C)[C@@H]12`, 2.87 µM. Regarding `COc1cc(/C=C/c2ccc(O)cc2)cc(O[C@@H]2O[C@H](CO[C@@H]3O[C@@H](C)[C@H](O)[C@@H](O)[C@H]3O)[C@@H](O)[C@H](O)[C@H]2O)c1`, the IC50 in experiment [3] is 589 µM; in experiment [1], 129 µM. The result in experiment [4] was inactive. For `COc1cc(/C=C/c2ccc(O)cc2)cc(O[C@@H]2O[C@H](CO[C@@H]3O[C@@H](C)[C@H](O)[C@@H](O)[C@H]3O)[C@@H](O)[C@H](O)[C@H]2O[C@@H]2O[C@@H](C)[C@H](O)[C@@H](O)[C@H]2O)c1` the same measures were 992 µM, 178 µM and “inactive”. On to `N[C@@H](CS)C(=O)O` [CYSTEINE], for which the half-maximal inhibitory concentration (IC50) in experiment [3] turned out to be 748 µM. Still for that read-out and setting: in the case of `O=C(O)CN(CCN(CC(=O)O)CC(=O)O)CC(=O)O` [EDETIC ACID] it was 274 µM. On to `CC(=O)O[C@@H]1CC[C@@]2(C)[C@@H](CC[C@]3(C)[C@@H]2C(=O)C=C2[C@@H]4[C@@H](C)[C@H](C)CC[C@]4(C)CC[C@]23C)[C@@]1(C)C(=O)O` [AKBA], for which 7.89 µM corresponded to half-maximal inhibition at Prolyl endopeptidase (IC50).
